From ChEMBL document CHEMBL4619796, “Discovery of 3-Quinazolin-4(3H)-on-3-yl-2,N-dimethylpropanamides as Orally Active and Selective PI3Kα Inhibitors” (ACS Med Chem Lett, 2020)
Activity calls are given as the source filed them. No cut-off for these calls is given here.

Key:
[1] = target: Phosphatidylinositol 4,5-bisphosphate 3-kinase catalytic subunit alpha isoform (Homo sapiens, UniProt P42336); experiment: Inhibition of PI3Kalpha (unknown origin) using PIP2:3PS peptide as substrate preincubated for 15 mins followed by ATP addition at Km concentration and further incubated for 150 mins by ADP-Glo assay
Chain of Phosphatidylinositol 4,5-bisphosphate 3-kinase catalytic subunit alpha isoform (P42336 whole entry, canonical isoform): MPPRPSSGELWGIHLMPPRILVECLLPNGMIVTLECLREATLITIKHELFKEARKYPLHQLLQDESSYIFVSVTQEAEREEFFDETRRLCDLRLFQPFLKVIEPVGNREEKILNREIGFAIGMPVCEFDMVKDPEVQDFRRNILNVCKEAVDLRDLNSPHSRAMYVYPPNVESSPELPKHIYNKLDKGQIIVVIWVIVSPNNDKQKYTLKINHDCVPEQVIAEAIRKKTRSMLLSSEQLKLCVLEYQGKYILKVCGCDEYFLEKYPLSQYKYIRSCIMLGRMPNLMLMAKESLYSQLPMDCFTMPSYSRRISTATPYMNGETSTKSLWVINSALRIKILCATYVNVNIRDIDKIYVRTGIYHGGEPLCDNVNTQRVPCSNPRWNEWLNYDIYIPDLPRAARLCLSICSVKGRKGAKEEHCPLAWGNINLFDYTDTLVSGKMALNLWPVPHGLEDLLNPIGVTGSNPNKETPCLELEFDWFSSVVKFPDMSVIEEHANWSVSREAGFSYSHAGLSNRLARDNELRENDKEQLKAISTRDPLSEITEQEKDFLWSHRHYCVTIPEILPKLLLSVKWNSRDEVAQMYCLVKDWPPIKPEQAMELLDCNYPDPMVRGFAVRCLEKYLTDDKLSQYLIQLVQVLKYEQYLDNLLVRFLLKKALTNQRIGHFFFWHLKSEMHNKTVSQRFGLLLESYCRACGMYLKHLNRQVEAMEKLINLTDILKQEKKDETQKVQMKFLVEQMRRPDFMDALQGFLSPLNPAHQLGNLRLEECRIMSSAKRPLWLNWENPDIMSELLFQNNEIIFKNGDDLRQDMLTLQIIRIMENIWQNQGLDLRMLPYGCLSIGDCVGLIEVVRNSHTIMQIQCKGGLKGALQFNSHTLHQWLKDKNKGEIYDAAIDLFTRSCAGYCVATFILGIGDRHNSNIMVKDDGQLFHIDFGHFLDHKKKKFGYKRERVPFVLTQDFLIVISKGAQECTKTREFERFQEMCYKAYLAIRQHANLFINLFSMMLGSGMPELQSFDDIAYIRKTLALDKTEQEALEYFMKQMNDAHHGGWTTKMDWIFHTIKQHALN

[2] = Inhibition of PI3K in human MCF7 cells assessed as reduction in AKT phosphorylation at residue S473 incubated for 2 hrs followed by insulin addition by ELISA; format: cell-based; settings: MCF7, 2 h
[3] = organism: Homo sapiens; experiment: (§1) Selectivity ratio of IC50 for PI3Kbeta (unknown origin) using PIP2:3PS peptide as substrate preincubated for 15 mins followed by ATP addition at Km concentration and further incubated for 120 mins by ADP-Glo assay to IC50 for PI3Kalpha (unknown origin) using PIP2:3PS peptide as substrate preincubated for 15 mins followed by ATP addition at Km concentration and further incubated for 150 mins by ADP-Glo assay
[4] = organism: Homo sapiens; experiment: as §1, with “PI3Kdelta” for “PI3Kbeta”
[5] = organism: Homo sapiens; experiment: as §1, with “PI3Kgamma” for “PI3Kbeta”
[6] = Cmax in BALB/c mouse at 10 mg/kg, po by HPLC analysis; format: ADME, organism-based; set-up: dose 10 mg/kg, route oral; settings: in vivo
[7] = Dose normalized AUC (0 to last) in BALB/c mouse at 10 mg/kg, po by HPLC analysis; format: ADME, organism-based; settings: in vivo
[8] = tested on: BT-474; experiment: Antitumor activity against PI3KCA mutant human BT474 cells xenografted in BALB/c nude mouse assessed as tumor growth inhibition at 10 to 20 mg/kg, po administered once daily for 21 days by caliper method; format: functional, organism-based
Outline: (§2)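 BT-474 (PIK3CA mutant human breast ductal carcinoma) subcutaneous xenografts in Balb/c nude mice. Oral dosing once daily for 21 days. Vehicle 0.5% MC + 0.2% Tween 80. Read-out is tumor growth inhibition.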

[9] = Toxicity in BALB/c nude mouse xenografted with PI3KCA mutant human BT474 cells at 30 mg/kg, po administered once daily; format: organism-based, BT-474; settings: in vivo
Outline: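 Balb/c nude mice bearing BT-474 subcutaneous xenografts. Oral dosing at 30 mg/kg once daily.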

[10] = tested on: BT-474; experiment: Antitumor activity against PI3KCA mutant human BT474 cells xenografted in BALB/c nude mouse assessed as tumor growth inhibition at 30 mg/kg, po administered once daily and measured after 30 days by caliper method relative to control; format: functional; settings: BT-474, po, 720 h, read-out: TGI
[11] = tested on: SK-OV-3; experiment: Antitumor activity against human SKOV3 cells xenografted in BALB/c nude mouse assessed as tumor growth inhibition at 10 to 100 mg/kg, po via gavage administered once daily and measured after 28 days by caliper method; format: functional, organism-based
Outline: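 SKOV-3 ovarian carcinoma subcutaneous xenografts in mice. Oral gavage once daily for 28 days at 10, 30 and 100 mg kg–1 day–1. Read-out is tumor growth inhibition.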

[12] = Clearance in BALB/c mouse at 1 mg/kg, […] by HPLC analysis; format: ADME, organism-based; settings: in vivo
[13] = Oral bioavailability in BALB/c mouse at 10 mg/kg by HPLC analysis; format: ADME, organism-based; settings: in vivo
[14] = tested on: BT-474; experiment: Antitumor activity against PI3KCA mutant human BT474 cells xenografted in BALB/c nude mouse assessed as tumor growth inhibition at 30 mg/kg, po administered once daily for 21 days by caliper method relative to control; format: functional; settings: BT-474, po, 504 h, read-out: TGI; outline: as §2

Compound | IC50 [1] | IC50 [2] | Ratio IC50 [3] | Ratio IC50 [4] | Ratio IC50 [5] | Cmax [6] | AUClast/dose [7] | TGI [8] | Activity [9] | inhibition in vivo at 30 mg/kg [10] | TGI [11] | CL/F [12] | bioavailability [13] | inhibition in vivo at 30 mg/kg [14]
CNC(=O)[C@H](C)Cn1cnc2ccc(-c3cnc(OC)c(NS(=O)(=O)c4cccc(Cl)c4Cl)c3)cc2c1=O | 1.1 nM | 0.45 nM | 175 | 11.6 | 8.87 | 24 µM | 5700 nM·h | inactive | Toxic |  |  |  |  | 
Cc1nc(NC(=O)N2CCC[C@H]2C(N)=O)sc1-c1ccnc(C(C)(C)C(F)(F)F)c1 [ALPELISIB] |  |  |  |  |  |  |  |  |  | 80.2% |  |  |  | 
CNC(=O)[C@H](C)Cn1cnc2ccc(-c3cnc(OC)c(NS(=O)(=O)c4ccc(Cl)cc4Cl)c3)cc2c1=O | 2.1 nM | 13.4 nM | 131 | 5.38 | 10.8 | 37 µM | 6260 nM·h | inactive | Toxic |  |  |  |  | 
COc1ncc(-c2ccc3ncn(C[C@@H](C)C(N)=O)c(=O)c3c2)cc1NS(=O)(=O)c1ccc(F)cc1Cl | 2 nM | 17.1 nM | 83.2 | 5.03 | 7.38 | 4.45 µM | 1631 nM.hr/(mg/kg) |  |  |  | inactive | 9.8 mL/min/kg | 56.2% | 
CNC(=O)[C@H](C)Cn1cnc2ccc(-c3cnc(OC)c(NS(=O)(=O)c4cccc(C(F)(F)F)c4)c3)cc2c1=O | 4.4 nM | 87.1 nM | 155 | 5.79 | 10.4 | 24.7 µM | 2020 nM·h |  |  |  |  | 9 mL/min/kg | 9% | 41.1%
